Calls of active or inactive are those of the source. No cut-off for these calls is given here.
Experiments:
[1] = target: Histone deacetylase 2 (Homo sapiens, UniProt Q92769); experiment: Inhibition of HDAC2 (unknown origin)
[2] = target: T1, Histone deacetylase 7 (Homo sapiens) (UniProt Q8WUI4); experiment: Inhibition of HDAC7 (unknown origin)
T1 sequence (whole entry): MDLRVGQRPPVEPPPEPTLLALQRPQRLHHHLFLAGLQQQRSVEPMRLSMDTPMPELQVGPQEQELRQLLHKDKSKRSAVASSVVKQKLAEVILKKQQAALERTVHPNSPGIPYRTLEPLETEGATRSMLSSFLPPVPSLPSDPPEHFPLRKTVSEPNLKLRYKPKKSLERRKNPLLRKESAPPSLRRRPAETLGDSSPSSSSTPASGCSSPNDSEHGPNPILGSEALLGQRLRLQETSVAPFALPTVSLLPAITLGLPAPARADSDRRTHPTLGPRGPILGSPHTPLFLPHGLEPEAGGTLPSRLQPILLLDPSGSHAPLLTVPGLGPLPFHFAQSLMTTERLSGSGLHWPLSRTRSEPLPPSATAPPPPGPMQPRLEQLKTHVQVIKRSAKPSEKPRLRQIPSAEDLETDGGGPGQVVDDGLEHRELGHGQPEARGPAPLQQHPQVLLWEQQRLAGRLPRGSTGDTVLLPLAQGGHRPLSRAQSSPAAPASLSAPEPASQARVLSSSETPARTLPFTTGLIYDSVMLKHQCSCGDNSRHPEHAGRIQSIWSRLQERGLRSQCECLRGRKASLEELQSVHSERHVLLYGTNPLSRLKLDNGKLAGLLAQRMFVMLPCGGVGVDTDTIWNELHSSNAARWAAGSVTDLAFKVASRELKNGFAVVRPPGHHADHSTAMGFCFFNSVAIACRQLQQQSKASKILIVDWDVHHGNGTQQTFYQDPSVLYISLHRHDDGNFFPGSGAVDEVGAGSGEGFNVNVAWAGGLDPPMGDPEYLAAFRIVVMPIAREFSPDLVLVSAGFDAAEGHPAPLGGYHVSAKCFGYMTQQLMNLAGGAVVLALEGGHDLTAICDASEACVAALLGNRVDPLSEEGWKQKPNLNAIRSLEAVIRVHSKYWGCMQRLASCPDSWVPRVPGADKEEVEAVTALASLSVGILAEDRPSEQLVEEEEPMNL

[3] = target: T2, Histone deacetylase 8 (Homo sapiens) (UniProt Q9BY41); experiment: Inhibition of HDAC8 (unknown origin)
T2 sequence (whole entry): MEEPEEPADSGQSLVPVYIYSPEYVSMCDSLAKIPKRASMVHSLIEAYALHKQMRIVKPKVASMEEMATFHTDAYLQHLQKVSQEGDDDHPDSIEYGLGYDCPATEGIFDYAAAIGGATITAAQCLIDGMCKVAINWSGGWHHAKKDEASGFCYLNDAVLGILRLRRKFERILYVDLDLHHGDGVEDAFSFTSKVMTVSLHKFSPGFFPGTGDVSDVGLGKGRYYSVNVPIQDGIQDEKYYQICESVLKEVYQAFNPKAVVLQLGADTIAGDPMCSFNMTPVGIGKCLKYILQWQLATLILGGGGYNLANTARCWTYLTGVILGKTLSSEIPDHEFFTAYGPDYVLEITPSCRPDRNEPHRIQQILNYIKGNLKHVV

[4] = target: Histone deacetylase 4 (Homo sapiens) (UniProt P56524); experiment: Inhibition of HDAC4 (unknown origin)
Histone deacetylase 4 (Homo sapiens), sequence (P56524 whole entry): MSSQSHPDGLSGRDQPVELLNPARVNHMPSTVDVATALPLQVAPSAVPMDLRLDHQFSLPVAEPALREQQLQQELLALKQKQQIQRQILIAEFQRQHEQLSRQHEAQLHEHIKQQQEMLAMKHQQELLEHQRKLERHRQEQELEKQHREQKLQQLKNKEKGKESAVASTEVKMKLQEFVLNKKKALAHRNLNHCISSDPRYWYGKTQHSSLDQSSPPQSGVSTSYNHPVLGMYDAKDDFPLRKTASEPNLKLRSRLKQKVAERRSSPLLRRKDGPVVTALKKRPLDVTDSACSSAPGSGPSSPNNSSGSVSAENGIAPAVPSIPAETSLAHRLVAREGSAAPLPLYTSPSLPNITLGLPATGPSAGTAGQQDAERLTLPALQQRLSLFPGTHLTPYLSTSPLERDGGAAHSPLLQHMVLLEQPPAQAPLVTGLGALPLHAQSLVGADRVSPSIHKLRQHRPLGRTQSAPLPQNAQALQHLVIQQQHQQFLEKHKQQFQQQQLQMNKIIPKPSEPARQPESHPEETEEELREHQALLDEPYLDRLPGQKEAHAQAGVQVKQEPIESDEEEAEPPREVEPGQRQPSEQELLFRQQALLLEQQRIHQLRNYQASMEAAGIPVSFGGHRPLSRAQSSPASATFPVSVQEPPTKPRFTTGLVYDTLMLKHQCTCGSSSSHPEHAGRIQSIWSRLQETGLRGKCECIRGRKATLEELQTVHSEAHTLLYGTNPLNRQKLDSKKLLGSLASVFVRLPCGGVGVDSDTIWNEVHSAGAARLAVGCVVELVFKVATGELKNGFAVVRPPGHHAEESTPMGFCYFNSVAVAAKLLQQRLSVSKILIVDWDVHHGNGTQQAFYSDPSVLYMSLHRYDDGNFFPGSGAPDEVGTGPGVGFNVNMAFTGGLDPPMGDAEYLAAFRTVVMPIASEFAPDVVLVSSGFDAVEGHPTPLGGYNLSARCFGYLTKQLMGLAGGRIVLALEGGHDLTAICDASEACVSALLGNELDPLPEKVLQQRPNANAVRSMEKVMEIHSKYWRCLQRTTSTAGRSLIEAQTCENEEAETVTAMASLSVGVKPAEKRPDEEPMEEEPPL

[5] = target: Histone deacetylase 1 (Homo sapiens, UniProt Q13547); experiment: Inhibition of HDAC1 (unknown origin)
Histone deacetylase 1, sequence (Q13547 whole entry): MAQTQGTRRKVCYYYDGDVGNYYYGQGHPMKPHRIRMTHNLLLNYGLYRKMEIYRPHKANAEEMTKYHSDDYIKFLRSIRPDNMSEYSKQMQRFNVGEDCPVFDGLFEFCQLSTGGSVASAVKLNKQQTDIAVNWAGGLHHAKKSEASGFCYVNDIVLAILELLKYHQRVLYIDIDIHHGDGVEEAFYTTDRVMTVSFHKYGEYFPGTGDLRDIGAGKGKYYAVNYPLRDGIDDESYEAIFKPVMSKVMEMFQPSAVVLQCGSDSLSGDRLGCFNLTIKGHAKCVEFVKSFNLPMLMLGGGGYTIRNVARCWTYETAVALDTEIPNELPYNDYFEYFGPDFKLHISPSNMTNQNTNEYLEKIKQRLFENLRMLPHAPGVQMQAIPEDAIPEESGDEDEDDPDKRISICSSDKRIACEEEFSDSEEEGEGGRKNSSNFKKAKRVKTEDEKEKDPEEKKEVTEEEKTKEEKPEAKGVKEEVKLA

[6] = target: T3, NAD-dependent protein deacetylase sirtuin-2 (Homo sapiens) (UniProt Q8IXJ6); experiment: Inhibition of His-tagged human recombinant SIRT2 expressed in Escherichia coli at 20 uM using Cbz-Lys(Ac)-AMC as substrate by fluorescence assay
T3 sequence (whole entry): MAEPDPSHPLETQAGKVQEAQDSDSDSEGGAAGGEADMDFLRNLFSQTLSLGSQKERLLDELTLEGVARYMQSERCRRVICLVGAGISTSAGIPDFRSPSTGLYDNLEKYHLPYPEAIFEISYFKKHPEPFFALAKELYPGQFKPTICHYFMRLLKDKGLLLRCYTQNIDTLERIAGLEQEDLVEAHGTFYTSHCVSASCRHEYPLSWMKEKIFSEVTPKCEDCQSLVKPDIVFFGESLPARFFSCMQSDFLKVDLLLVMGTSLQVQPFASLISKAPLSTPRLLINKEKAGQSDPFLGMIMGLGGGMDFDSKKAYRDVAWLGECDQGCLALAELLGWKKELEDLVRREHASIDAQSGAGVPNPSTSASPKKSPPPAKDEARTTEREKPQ
How it was run: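 Fluorescence deacetylase assay with in-house Cbz-Lys(Ac)-AMC substrate. Values are means of three experiments on racemic material. Single-point lines were tested at 20 µM, and less than 20% inhibition was scored as no inhibition.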

Histone deacetylase 2, sequence (Q92769 whole entry): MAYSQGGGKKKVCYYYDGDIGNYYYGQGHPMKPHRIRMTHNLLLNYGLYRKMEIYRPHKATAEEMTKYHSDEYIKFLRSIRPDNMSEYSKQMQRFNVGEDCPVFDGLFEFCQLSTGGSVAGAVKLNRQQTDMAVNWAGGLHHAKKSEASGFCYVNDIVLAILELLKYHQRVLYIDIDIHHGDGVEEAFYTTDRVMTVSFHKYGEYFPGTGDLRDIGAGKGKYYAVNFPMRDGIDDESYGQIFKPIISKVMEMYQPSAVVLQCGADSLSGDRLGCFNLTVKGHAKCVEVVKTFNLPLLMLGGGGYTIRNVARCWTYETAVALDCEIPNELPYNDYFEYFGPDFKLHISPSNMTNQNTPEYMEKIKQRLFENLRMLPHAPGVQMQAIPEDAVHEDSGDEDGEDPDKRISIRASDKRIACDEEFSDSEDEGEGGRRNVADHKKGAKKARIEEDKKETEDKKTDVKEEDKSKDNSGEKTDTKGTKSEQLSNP

inhibition [1] | inhibition [2] | inhibition [3] | inhibition [4] | inhibition [5] | inhibition [6] [%] | IC50 [1] [µM] | IC50 [5] [µM] | SMILES
inactive | inactive | inactive | inactive | inactive |  |  |  | NC(=O)C1CCCCc2c(-c3ccc(Cl)cc3)n[nH]c21 (racemic)
inactive | inactive | inactive | inactive | inactive | 43 |  |  | NC(=O)C1CCCc2c(-c3ccc(Cl)cc3)n[nH]c21 (racemic)
inactive | inactive | inactive | inactive | inactive |  |  |  | Cn1c(-c2n[nH]c3c2CCCC3C(N)=O)cc2ccccc21 (racemic)
inactive | inactive | inactive | inactive | inactive |  |  |  | NC(=O)C1CCCc2c(-c3cc4ccccc4o3)n[nH]c21 (racemic)
inactive | inactive | inactive | inactive | inactive | 47 |  |  | NC(=O)C1CCCc2c(-c3ccc(Br)cc3)n[nH]c21 (racemic)
inactive | inactive | inactive | inactive | inactive | 36 |  |  | Cc1ccc(-c2n[nH]c3c2CCCC3C(N)=O)cc1 (racemic)

Second part, the compound before the results:

SMILES | inhibition [1] | inhibition [2] | inhibition [3] | inhibition [4] | inhibition [5] | inhibition [6] [%] | IC50 [1] [µM] | IC50 [5] [µM]
NC(=O)C1CCCc2c(-c3cc(Br)cs3)n[nH]c21 (racemic) | inactive | inactive | inactive | inactive | inactive | < 20 |  | 
NC(=O)C1CCCc2c(-c3ccc(Cl)c(F)c3)n[nH]c21 (racemic) | inactive | inactive | inactive | inactive | inactive | 44 |  | 
NC(=O)C1CCCc2c(-c3nc4ccccc4s3)n[nH]c21 (racemic) | inactive | inactive | inactive | inactive | inactive |  |  | 
NC(=O)C1CCCc2c(-c3cc4ccccc4s3)n[nH]c21 (racemic) | inactive | inactive | inactive | inactive | inactive |  |  | 
CC1(C)Cc2c(-c3ccc(Cl)cc3)n[nH]c2C(C(N)=O)C1 (racemic) | inactive | inactive | inactive | inactive | inactive |  |  | 
NC(=O)C1CCCc2c(-c3ccc(Cl)c(Cl)c3)n[nH]c21 (racemic) |  |  |  |  |  |  | > 10 | > 10

Source: ChEMBL document CHEMBL3425433, “Discovery of bicyclic pyrazoles as class III histone deacetylase SIRT1 and SIRT2 inhibitors” (Bioorg Med Chem Lett, 2015)
